MC4R antag cAMP – blocks human MC4R cAMP signaling. MC4R-expressing cells, MTII-stimulated cAMP, LANCE TR-FRET. inhibition, % at 6.5 µM. P32245. 360,000 compounds, 0.48% hits;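 active = inhibition above its plate's cutoff, the mean of tested wells on that plate plus 3 SD, cut at about 29% in these data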;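 note: 0% = Melanotan II alone and 100% = Melanotan II plus saturating MCL0020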
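material = U2OS cells stably expressing human melanocortin 4 receptor (MC4R) | also added = Melanotan II challenge | dosing = single nominal compound dose of 6.5 µM | detection = TR-FRET with Eu-cAMP and labeled anti-cAMP, 671 nm | replication = singlicate | timing = compound 30 min, challenge 1 h, detection 1 h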
iPSC survival up – increases survival of single human iPS cells | hiPSC single-cell survival, ATPlite luminescence; 100% = ROCK inhibitor wells, 0% = DMSO | survival enhancement, % at 20 µM | 360,000 compounds, 0.044% hits; in the data active = survival enhancement above about 18%;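 note: cells exposed to compounds for 16 hours before the ATP read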
Granule exo inh – lytic granule exocytosis inhibition | TALL-104 LAMP-1 surface exposure, flow cytometry; cells stimulated with thapsigargin and PMA | inhibition, % at 10 µM | 360,000 compounds, 0.66% hits | AID 651702;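 active = inhibition above about 55%, limit read from the data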
MC4R ag barr – agonists of human melanocortin 4 receptor (MC4R) beta-arrestin; 360,000 compounds, 0.98% hits; P32245; activation, % at 8.9 µM; U2OS MC4R beta-arrestin complementation, luminescence; percent of melanotan II response, DMSO zero;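 active = activation above a per-plate cutoff, the mean activation of sample wells on that plate plus 3 SD, cut at about 8% in these data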
ABCB6 inh 2 – blocks the human ABCB6 transporter; K562-ABCB6 porphyrin accumulation, flow cytometry, 1 h; active compounds read low; fluorescence ratio to DMSO, % at 10 µM; 360,000 compounds, 0.19% hits;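 active = fluorescence ratio to DMSO below 75%, the collection mean minus 3 SD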;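 note: signal is porphyrin accumulated inside mitochondria; 100% equals median channel fluorescence of DMSO control wells; lower ratio means ABCB6 inhibition with less porphyrin fluorescence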
Target sequence (Q9NP58 whole entry, looked up): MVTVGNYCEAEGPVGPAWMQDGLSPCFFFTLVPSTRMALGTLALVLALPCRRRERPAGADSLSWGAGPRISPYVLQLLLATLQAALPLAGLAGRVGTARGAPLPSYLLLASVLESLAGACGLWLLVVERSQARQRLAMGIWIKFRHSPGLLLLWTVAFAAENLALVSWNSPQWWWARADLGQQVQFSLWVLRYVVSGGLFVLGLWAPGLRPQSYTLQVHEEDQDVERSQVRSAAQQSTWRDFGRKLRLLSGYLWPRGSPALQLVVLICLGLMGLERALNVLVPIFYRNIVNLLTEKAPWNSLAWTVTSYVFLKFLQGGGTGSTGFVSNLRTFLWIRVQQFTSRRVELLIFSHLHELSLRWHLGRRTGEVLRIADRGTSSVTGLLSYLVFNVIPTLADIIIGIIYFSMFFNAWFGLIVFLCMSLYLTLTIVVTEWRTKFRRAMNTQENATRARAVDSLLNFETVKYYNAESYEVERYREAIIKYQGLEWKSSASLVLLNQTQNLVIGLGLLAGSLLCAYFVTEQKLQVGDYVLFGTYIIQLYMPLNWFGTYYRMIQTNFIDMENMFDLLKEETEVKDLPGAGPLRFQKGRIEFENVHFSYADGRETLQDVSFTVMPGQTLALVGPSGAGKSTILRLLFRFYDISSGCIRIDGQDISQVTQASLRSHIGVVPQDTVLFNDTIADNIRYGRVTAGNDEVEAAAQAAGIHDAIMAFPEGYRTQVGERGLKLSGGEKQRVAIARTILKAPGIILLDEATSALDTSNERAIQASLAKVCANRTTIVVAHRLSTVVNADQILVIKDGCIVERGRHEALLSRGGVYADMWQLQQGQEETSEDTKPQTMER
Tb MetRS inh – blocks T. brucei methionyl-tRNA synthetase activity | inhibition, % at 11.9 µM | purified T. brucei MetRS, ATP depletion, Kinase-Glo luminescence | 360,000 compounds, 0.4% hits;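 active = inhibition above a per-plate cutoff of the control wells' mean inhibition plus 3 SD, cut at about 5.5% in these data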;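 note: 0% = DMSO wells median and 100% = median of wells with control inhibitor compound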
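technique = Kinase-Glo luminescence, ATP depletion format | system = purified MetRS (methionyl-tRNA synthetase) enzyme from Trypanosoma brucei | timing = 15 min preincubation, 2 h reaction, all 25 °C | evaluation = percent inhibition versus plate control medians | dosing = single dose, 11.9 µM final nominal, 0.9% final DMSO | also added = substrates ATP, L-methionine and bulk Escherichia coli tRNA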
Tb MetRS conf – confirmation of Trypanosoma brucei MetRS inhibitors; shares compounds with Tb MetRS inh; T. brucei MetRS enzyme, luminescence (ATP depletion); inhibition, % at 11.9 µM; 1,400 compounds, 93% hits; in the data active = inhibition above about 7%
Jurkat tox – Jurkat T cell cytotoxicity for MetRS hits; shares compounds with Tb MetRS inh; Jurkat cells viability, ATP luminescence; inhibition, % at 8.3 µM; 1,400 compounds, 12% hits; in the data active = inhibition above about 15%;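 note: 0% = vehicle and 100% = reference inhibitor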
Tb MetRS inh FP – T. brucei MetRS inhibition, orthogonal assay. inhibition, % at 11.9 µM. purified T. brucei MetRS, fluorescence polarization. shares compounds with Tb MetRS inh. AID 651607. 1,400 compounds, 44% hits; in the data active = inhibition above about 17%;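 note: 0% = vehicle wells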
Starred values were filed as active, the others as inactive. Sampled rows, rich in hits. Any-hit rate of the full collection: about 2.6%.

O=C1NC[C@H](CCCCN2CCN(CCC3CCCCC3)C(=O)C2=O)N(CCc2ccc(O)cc2)C1=O was read as iPSC survival up 1, Granule exo inh 19, ABCB6 inh 2 94 and Tb MetRS inh 0.
Screening S=C(NCc1cccnc1)Nc1cc(Cl)cc(Cl)c1 returned MC4R antag cAMP 0, iPSC survival up 0, Granule exo inh -16, MC4R ag barr 0, ABCB6 inh 2 96, Tb MetRS inh 24*, Tb MetRS conf 52*, Jurkat tox 5 and Tb MetRS inh FP 30*.
O=C(CN(CC1CCCO1)C(=O)CNS(=O)(=O)c1ccc(Cl)cc1)NCC1CCCO1 (centres undefined) was read as MC4R antag cAMP 9, iPSC survival up 0, Granule exo inh 0, MC4R ag barr 1, ABCB6 inh 2 99 and Tb MetRS inh 0.
CCCCNC(=S)N(CCN(CC)CC)Cc1cc2cc3c(cc2[nH]c1=O)OCO3 was read as MC4R antag cAMP -1, iPSC survival up 1, Granule exo inh -1, MC4R ag barr 0, ABCB6 inh 2 92, Tb MetRS inh 8.8*, Tb MetRS conf 16*, Jurkat tox 5 and Tb MetRS inh FP 8.
For Cc1ccc2[nH]c(CSc3ccccc3)cc(=O)c2c1 the results were MC4R antag cAMP 0, iPSC survival up 0, Granule exo inh 18, MC4R ag barr -2, ABCB6 inh 2 97, Tb MetRS inh 11*, Tb MetRS conf 23*, Jurkat tox 5 and Tb MetRS inh FP -2.
Screening CCNC(=O)c1cc2c(c(-c3cccc(-c4cccnc4)c3)n1)[C@H](CCO)N(S(C)(=O)=O)C2 returned iPSC survival up -1, Granule exo inh -1, ABCB6 inh 2 95 and Tb MetRS inh 0.
O=C(NCCc1ccc(Cl)cc1)Nc1ccc(F)cc1 was read as MC4R antag cAMP 13, iPSC survival up 1, Granule exo inh 1, MC4R ag barr -2, ABCB6 inh 2 98, Tb MetRS inh 18*, Tb MetRS conf 30*, Jurkat tox -3 and Tb MetRS inh FP 12.
For CCCc1ccc(-c2c(C)sc(N)c2C#N)cc1 the results were MC4R antag cAMP 3, iPSC survival up 3, Granule exo inh -2, MC4R ag barr 4, ABCB6 inh 2 89, Tb MetRS inh 27*, Tb MetRS conf 17*, Jurkat tox 11 and Tb MetRS inh FP 8.
CC(C)/C=C(/C(=O)c1ccc(Cl)cc1Cl)n1cncn1 was read as MC4R antag cAMP 8, iPSC survival up -1, Granule exo inh 55, MC4R ag barr -1, ABCB6 inh 2 98 and Tb MetRS inh 1.
`O=C(c1cccnc1)N1CCN(c2ccc([N+](=O)[O-])cc2Cl)CC1` gave MC4R antag cAMP -8, iPSC survival up -3, Granule exo inh -3, MC4R ag barr -1, ABCB6 inh 2 98, Tb MetRS inh 5.8*, Tb MetRS conf 17*, Jurkat tox 2 and Tb MetRS inh FP 9.
O=C(Nc1ccccc1)Nc1ccc(Cl)c(S(=O)(=O)N2CCOCC2)c1 was read as MC4R antag cAMP 8, iPSC survival up -1, Granule exo inh -1, MC4R ag barr -1, ABCB6 inh 2 98, Tb MetRS inh 15*, Tb MetRS conf 19*, Jurkat tox 14 and Tb MetRS inh FP 15.
Screening Cc1ccc(S(=O)(=O)NCCN=C(CN2CCOCC2)NS(=O)(=O)c2ccc(C)cc2)cc1 returned MC4R antag cAMP -2, iPSC survival up 0, Granule exo inh 0, MC4R ag barr -1, ABCB6 inh 2 97 and Tb MetRS inh 0.
O=C1c2ccccc2C(c2nc3ccccc3[nH]2)N1c1ccccn1 (centres undefined) was read as iPSC survival up -3, Granule exo inh -4, ABCB6 inh 2 97, Tb MetRS inh 6.9*, Tb MetRS conf 14*, Jurkat tox 7 and Tb MetRS inh FP 7.
Screening C/C(=N\NC(=S)NCc1ccccc1)c1ccccc1F returned MC4R antag cAMP -9, iPSC survival up -2, Granule exo inh -4, MC4R ag barr -3, ABCB6 inh 2 96 and Tb MetRS inh 0.
Screening CCCC(=O)NC(=S)Nc1cccc(NC(=O)c2ccccc2)c1 returned MC4R antag cAMP 0, iPSC survival up 0, Granule exo inh 2, MC4R ag barr 1, ABCB6 inh 2 95 and Tb MetRS inh 0.
Screening Cc1ccc(-c2nn(-c3ccccc3)cc2CO)cc1 returned MC4R antag cAMP 1, iPSC survival up 0, Granule exo inh -4, MC4R ag barr 1, ABCB6 inh 2 92 and Tb MetRS inh -1.
For CCOC(=O)C(/C=C(\C#N)C(=O)OCC)=C(/N)N1CCN(c2ccccc2)CC1 the results were MC4R antag cAMP 13, iPSC survival up -2, Granule exo inh 0, MC4R ag barr 1, ABCB6 inh 2 98, Tb MetRS inh 40*, Tb MetRS conf 58*, Jurkat tox 1 and Tb MetRS inh FP 28*.
O=C(Nc1ccc(F)cc1)c1ccc(-n2cncn2)c([N+](=O)[O-])c1 was read as MC4R antag cAMP 5, iPSC survival up -2, Granule exo inh 0, MC4R ag barr 1, ABCB6 inh 2 94, Tb MetRS inh 34*, Tb MetRS conf 48*, Jurkat tox 22* and Tb MetRS inh FP 28*.
`NS(=O)(=O)c1ccc(NC(=S)NCc2cccc(Cl)c2)cc1` gave MC4R antag cAMP 11, iPSC survival up -1, Granule exo inh 0, MC4R ag barr 0, ABCB6 inh 2 92, Tb MetRS inh 17*, Tb MetRS conf 36*, Jurkat tox 29* and Tb MetRS inh FP 12.
For CSc1ccc(CN2CCN(C3CCCC3)C(CCO)C2)cc1 (centres undefined) the results were MC4R antag cAMP -5, iPSC survival up 0, Granule exo inh 29, MC4R ag barr 1, ABCB6 inh 2 82 and Tb MetRS inh -1.
For CCNC(=S)Nc1ccc2ncoc2c1 the results were MC4R antag cAMP 1, iPSC survival up 0, Granule exo inh 3, MC4R ag barr 0, ABCB6 inh 2 101 and Tb MetRS inh -1.
COc1ccc(-n2sc3c(c2=S)-c2cc(OC)ccc2NC3(C)C)cc1 was read as MC4R antag cAMP 8, iPSC survival up 0, Granule exo inh -1, MC4R ag barr -1, ABCB6 inh 2 99 and Tb MetRS inh 0.
